ChEMBL document CHEMBL2321826, “Synthesis and antibacterial evaluation of rhodanine-based 5-aryloxy pyrazoles against selected methicillin resistant and quinolone-resistant Staphylococcus aureus (MRSA and QRSA)” (Eur J Med Chem, 2013)
Converted amounts (≈) assume the structure as drawn.

Columns and labels:
Format in all cases: functional
Staphylococcus aureus [1] = experiment: Antibacterial activity against quinolone-resistant Staphylococcus aureus CCARM 3519 assessed as bacterial growth inhibition measured during 24 hrs incubation at 37 degC by two-fold serial dilution technique; conditions: CCARM 3519, 24 h
Method in brief: (§1)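 Clinical isolates grown to mid-log phase in Mueller-Hinton broth, diluted 1000-fold, inoculated at 10⁵ CFU/mL in MHB in 96-well microtiter plates. Two-fold serial dilutions gave final concentrations of […]. Oxacillin and norfloxacin were the positive controls. Growth was read as absorbance at 650 nm. MIC is the lowest concentration giving complete growth inhibition.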

Staphylococcus aureus [2] = experiment: Antibacterial activity against methicillin-resistant Staphylococcus aureus CCARM 3167 assessed as bacterial growth inhibition measured during 24 hrs incubation at 37 degC by two-fold serial dilution technique; conditions: CCARM 3167, 24 h; method in brief: as §1
Staphylococcus aureus [3] = experiment: Antibacterial activity against methicillin-resistant Staphylococcus aureus CCARM 3506 assessed as bacterial growth inhibition measured during 24 hrs incubation at 37 degC by two-fold serial dilution technique; conditions: CCARM 3506, 24 h; method in brief: as §1
Staphylococcus aureus [4] = experiment: Antibacterial activity against quinolone-resistant Staphylococcus aureus CCARM 3505 assessed as bacterial growth inhibition measured during 24 hrs incubation at 37 degC by two-fold serial dilution technique; conditions: CCARM 3505, 24 h; method in brief: as §1

Row | Structure (SMILES) | MIC (Staphylococcus aureus [1]) [µg/mL] | MIC (Staphylococcus aureus [2]) [µg/mL] | MIC (Staphylococcus aureus [3]) [µg/mL] | MIC (Staphylococcus aureus [4]) [µg/mL]
1 | Cc1nn(-c2ccccc2)c(Oc2ccccc2Cl)c1/C=C1\SC(=S)N([C@H](C(=O)O)C(C)C)C1=O | 4 (≈ 7.57 µM) | 4 (≈ 7.57 µM) | 4 (≈ 7.57 µM) | 8 (≈ 15.1 µM)
2 | Cc1nn(-c2ccccc2)c(Oc2cccc(Cl)c2)c1/C=C1\SC(=S)N([C@H](C(=O)O)C(C)C)C1=O | 4 (≈ 7.57 µM) | 4 (≈ 7.57 µM) | 4 (≈ 7.57 µM) | 8 (≈ 15.1 µM)
3 | Cc1nn(-c2ccccc2)c(Oc2ccc(Cl)cc2)c1/C=C1\SC(=S)N([C@H](C(=O)O)C(C)C)C1=O | 4 (≈ 7.57 µM) | 4 (≈ 7.57 µM) | 4 (≈ 7.57 µM) | 4 (≈ 7.57 µM)
4 | Cc1nn(-c2ccccc2)c(Oc2ccc(F)cc2)c1/C=C1\SC(=S)N([C@H](C(=O)O)C(C)C)C1=O | 8 (≈ 15.6 µM) | 8 (≈ 15.6 µM) | 8 (≈ 15.6 µM) | 8 (≈ 15.6 µM)
5 | Cc1nn(-c2ccccc2)c(Oc2ccc(Br)cc2)c1/C=C1\SC(=S)N([C@H](C(=O)O)C(C)C)C1=O | 4 (≈ 6.99 µM) | 2 (≈ 3.49 µM) | 4 (≈ 6.99 µM) | 4 (≈ 6.99 µM)
6 | Cc1nn(-c2ccccc2)c(Oc2ccc3ccccc3c2)c1/C=C1\SC(=S)N([C@H](C(=O)O)C(C)C)C1=O | 8 (≈ 14.7 µM) | 4 (≈ 7.36 µM) | 8 (≈ 14.7 µM) | 8 (≈ 14.7 µM)
7 | Cc1nn(-c2ccccc2)c(Oc2ccccc2)c1/C=C1\SC(=S)N([C@H](C(=O)O)C(C)C)C1=O | 16 (≈ 32.4 µM) | 16 (≈ 32.4 µM) | 16 (≈ 32.4 µM) | 16 (≈ 32.4 µM)
8 | Cc1ccccc1Oc1c(/C=C2\SC(=S)N([C@H](C(=O)O)C(C)C)C2=O)c(C)nn1-c1ccccc1 | 8 (≈ 15.8 µM) | 4 (≈ 7.88 µM) | 8 (≈ 15.8 µM) | 8 (≈ 15.8 µM)
9 | Cc1cccc(Oc2c(/C=C3\SC(=S)N([C@H](C(=O)O)C(C)C)C3=O)c(C)nn2-c2ccccc2)c1 | 4 (≈ 7.88 µM) | 4 (≈ 7.88 µM) | 8 (≈ 15.8 µM) | 4 (≈ 7.88 µM)
10 | Cc1ccc(Oc2c(/C=C3\SC(=S)N([C@H](C(=O)O)C(C)C)C3=O)c(C)nn2-c2ccccc2)cc1 | 4 (≈ 7.88 µM) | 4 (≈ 7.88 µM) | 4 (≈ 7.88 µM) | 4 (≈ 7.88 µM)
11 | Cc1ccc(Oc2c(/C=C3\SC(=S)N([C@H](C(=O)O)C(C)C)C3=O)c(C)nn2-c2ccccc2)c(C)c1 | 2 (≈ 3.83 µM) | 2 (≈ 3.83 µM) | 4 (≈ 7.67 µM) | 4 (≈ 7.67 µM)
12 | Cc1nn(-c2ccccc2)c(Oc2cccc(C(F)(F)F)c2)c1/C=C1\SC(=S)N([C@H](C(=O)O)C(C)C)C1=O | 8 (≈ 14.2 µM) | 4 (≈ 7.12 µM) | 8 (≈ 14.2 µM) | 8 (≈ 14.2 µM)
13 | COc1ccc(Oc2c(/C=C3\SC(=S)N([C@H](C(=O)O)C(C)C)C3=O)c(C)nn2-c2ccccc2)cc1 | 8 (≈ 15.3 µM) | 8 (≈ 15.3 µM) | 8 (≈ 15.3 µM) | 8 (≈ 15.3 µM)
14 | COc1ccccc1Oc1c(/C=C2\SC(=S)N([C@H](C(=O)O)C(C)C)C2=O)c(C)nn1-c1ccccc1 | 16 (≈ 30.6 µM) | 16 (≈ 30.6 µM) | 16 (≈ 30.6 µM) | 16 (≈ 30.6 µM)
15 | CCC(C)[C@@H](C(=O)O)N1C(=O)/C(=C/c2c(C)nn(-c3ccccc3)c2Oc2c(Cl)cccc2Cl)SC1=S (stereo partly specified) | 16 (≈ 27.8 µM) | 8 (≈ 13.9 µM) | 16 (≈ 27.8 µM) | 16 (≈ 27.8 µM)
16 | Cc1nn(-c2ccccc2)c(Oc2ccc(Cl)cc2)c1/C=C1\SC(=S)N(CC(=O)O)C1=O | 16 (≈ 32.9 µM) | 16 (≈ 32.9 µM) | 16 (≈ 32.9 µM) | 16 (≈ 32.9 µM)
17 | Cc1nn(-c2ccccc2)c(Oc2ccc(F)cc2)c1/C=C1\SC(=S)N(CC(=O)O)C1=O | > 64 | > 64 | > 64 | > 64
18 | Cc1nn(-c2ccccc2)c(Oc2ccc(Br)cc2)c1/C=C1\SC(=S)N(CC(=O)O)C1=O | 8 (≈ 15.1 µM) | 8 (≈ 15.1 µM) | 8 (≈ 15.1 µM) | 16 (≈ 30.2 µM)
19 | Cc1nn(-c2ccccc2)c(Oc2ccc3ccccc3c2)c1/C=C1\SC(=S)N(CC(=O)O)C1=O | 8 (≈ 15.9 µM) | 8 (≈ 15.9 µM) | 8 (≈ 15.9 µM) | 8 (≈ 15.9 µM)
20 | Cc1nn(-c2ccccc2)c(Oc2ccccc2)c1/C=C1\SC(=S)N(CC(=O)O)C1=O | > 64 | > 64 | > 64 | > 64
21 | Cc1ccccc1Oc1c(/C=C2\SC(=S)N(CC(=O)O)C2=O)c(C)nn1-c1ccccc1 | 32 (≈ 68.7 µM) | 16 (≈ 34.4 µM) | 32 (≈ 68.7 µM) | 32 (≈ 68.7 µM)
22 | Cc1cccc(Oc2c(/C=C3\SC(=S)N(CC(=O)O)C3=O)c(C)nn2-c2ccccc2)c1 | 16 (≈ 34.4 µM) | 16 (≈ 34.4 µM) | 16 (≈ 34.4 µM) | 32 (≈ 68.7 µM)
23 | Cc1ccc(Oc2c(/C=C3\SC(=S)N(CC(=O)O)C3=O)c(C)nn2-c2ccccc2)cc1 | 32 (≈ 68.7 µM) | 32 (≈ 68.7 µM) | 32 (≈ 68.7 µM) | 32 (≈ 68.7 µM)
24 | Cc1ccc(Oc2c(/C=C3\SC(=S)N(CC(=O)O)C3=O)c(C)nn2-c2ccccc2)c(C)c1 | 16 (≈ 33.4 µM) | 8 (≈ 16.7 µM) | 8 (≈ 16.7 µM) | 16 (≈ 33.4 µM)
